Source: ChEMBL document CHEMBL1125534, “Omega-[(omega-arylalkyl)aryl]alkanoic acids: a new class of specific LTA4 hydrolase inhibitors” (J Med Chem, 1992)

Assays:
[1] = tested on: Leukotriene A-4 hydrolase (Sus scrofa); assay: Inhibitory activity Leukotriene A4 hydrolase at 5 mg/kg (po) in rat plasma
[2] = tested on: Leukotriene A-4 hydrolase (Sus scrofa); assay: Inhibitory activity against Leukotriene A4 hydrolase at 100 mg/kg (po) in rat plasma extracts
[3] = tested on: Leukotriene A-4 hydrolase (Sus scrofa); assay: Inhibitory activity against Leukotriene A4 hydrolase at 30 mg/kg (po) in rat plasma extracts
[4] = tested on: Leukotriene A-4 hydrolase (Sus scrofa); assay: Inhibition of LTA4 hydrolase mediated LTB4 biosynthesis by porcine leukocytes at 2*10e-5M
[5] = Evaluated for the inhibitory activity against Leukotriene A4 hydrolase; set-up: species or system Sus scrofa
Method in brief: (§1)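 Porcine leukocyte homogenate (cells at 10⁸/mL, sonicated) with CaCl₂ and ATP each at 2 mmol/L final. Preincubated 3 min at 25 °C with inhibitor (in ethanol or PBS) plus 5,8,11,14-[…] acid 4 μmol/L final to block 12-LO. Then incubated 5 min at 37 °C with [1-¹⁴C]arachidonic acid. LTB₄ and 6-trans-isomers separated by HPLC with radioactivity detection. Mean of ≥3 experiments.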

[6] = Inhibition of LTB4 biosynthesis by porcine leukocytes at LTA4 hydrolase level at a concentration of 2*10e-5 M; format: functional, Sus scrofa
Method in brief: as §1

[7] = tested on: Leukotriene A-4 hydrolase (Sus scrofa); assay: Inhibitory activity against Leukotriene A4 hydrolase at 5 mg/kg (po) in rat plasma extracts
[8] = tested on: Leukotriene A-4 hydrolase (Sus scrofa); assay: Inhibitory activity against Leukotriene A4 hydrolase at 100 mg/kg (po) in rat plasma

inhibition [4] [%]	IC50 [5] [µM]	SMILES	Inhibition [6] [%]	other results
90	1.5	O=C(O)COCCCCc1ccc(CCCc2ccccc2)s1	–	inhibition [1]: 40%; inhibition [2]: 73%; inhibition [3]: 54%
19	188	O=C(O)CCCCCCc1ccc(Cc2ccc(C(F)(F)F)cc2)cc1	–	–
–	–	O=C(O)CCCCCC(=O)c1ccc(CCCc2ccccc2)cc1	27	–
74	6.2	O=C(O)CCCCCSc1ccc(CCCc2ccccc2)cc1	–	inhibition [2]: 12%; inhibition [3]: 20%
43	30	O=C(O)CCCCCCc1ccc(CCc2ccccc2)cc1	–	–
–	–	O=C(O)CCCCCOc1ccc(Cc2ccccc2)cc1	69	–
–	–	O=C(O)CCCCCCc1ccc(Cc2ccncc2)cc1	43	–
76	7.7	O=C(O)CCCCCCc1ccc(Cc2ccccn2)cc1	–	–
–	–	O=C(O)CCCCCc1ccc(CCCc2ccccc2)s1	61	–
–	–	O=C(O)CCCCCCc1ccc(CCCc2cccc(Cl)c2)s1	45	–
82	9.1	O=C(O)CCCCCSc1ccc(Cc2ccccc2)cc1	–	–
–	–	CNc1ccc(Cc2ccc(CCCCCCC(=O)O)cc2)cc1	78	–
–	–	O=C(O)CCCCCCc1ccc(Cc2ccccc2Cl)cc1	0	–
100	1.7	NC(=O)Nc1ccc(Cc2ccc(CCCCCCC(=O)O)cc2)cc1	–	–
–	–	COC(=O)COCCCCc1ccc(CCCc2ccccc2)s1	66	–
–	–	CN(C)c1ccc(Cc2ccc(CCCCCCC(=O)O)cc2)cc1	29	–
–	–	c1ccc(CCCc2ccc(CCCCCCC3N=NN=N3)s2)cc1	29	–
53	72.5	O=C(O)CCCCCCc1ccc(Cc2ccc([N+](=O)[O-])cc2)cc1	–	–
–	–	CC(C)(C)c1ccc(Cc2ccc(CCCCCCC(=O)O)cc2)cc1	0	–
–	–	O=C(O)CCCCCCc1ccc(Cc2ccc(O)cc2)cc1	56	–
–	–	NC(=O)CCCCCCc1ccc(CCCc2ccccc2)s1	0	–

inhibition [4] [%]	IC50 [5] [µM]	SMILES	Inhibition [6] [%]	other results
82	6.3	O=C(O)CCCC(=O)CCc1ccc(CCCc2ccccc2)s1	–	–
–	–	O=C(O)CCCCCCc1ccc(Cc2cccc3ccccc23)cc1	0	–
63	21.1	Cc1ccc(Cc2ccc(CCCCCCC(=O)O)cc2)cc1	–	–
–	–	O=C(O)CCCCCCc1ccc(CCCc2ccc(O)cc2)s1	69	–
–	–	O=C(O)CCCCCCc1ccc(Cc2ccc3ccccc3c2)cc1	22	–
89	0.9	Nc1ccc(Cc2ccc(CCCCCCC(=O)O)cc2)cc1	–	inhibition [2]: 31%; inhibition [7]: 29%
–	–	O=C([O-])CCCCc1ccc(CCCc2ccccc2)s1.[Na+]	0	–
–	–	CC(C)(CCCCCc1ccc(CCCc2ccccc2)s1)C(=O)O	46	–
–	–	O=C(O)CCCCCCc1ccc(-c2ccccc2)s1	67	–
–	–	O=C(O)CCCCCC(=O)c1ccc(CCCc2ccccc2)s1	66	–
79	2.8	O=C(O)CCCCCSc1ccc(CCCc2ccccc2)s1	–	inhibition [2]: 19%; inhibition [3]: 19%; inhibition [7]: 4%
73	7.2	O=C(O)CCCCCCc1ccc(Cc2ccc(Cl)cc2)cc1	–	inhibition [2]: 7%; inhibition [7]: 22%
–	–	O=C(O)CCCCCCc1ccc(Cc2cccnc2)cc1	65	–
73	6.2	O=C(O)CCCC(O)CCc1ccc(CCCc2ccccc2)s1 (configuration not stated)	–	–
–	–	N#CCCCCCCc1ccc(CCCc2ccccc2)s1	0	–
–	–	O=C([O-])CCCCc1ccc(CCCc2ccccc2)cc1.[Na+]	35	–
–	–	O=C(O)CCCCCCCc1ccc(CCCc2ccccc2)cc1	45	–
–	–	O=C(O)CCCCCCc1ccc(CCCc2ccc(Cl)cc2)s1	63	–
–	–	CS(=O)(=O)Nc1ccc(Cc2ccc(CCCCCCC(=O)O)cc2)cc1	0	–
–	–	O=C([O-])CCCCCCCc1ccc(CCCc2ccccc2)s1.[Na+]	0	–
–	–	COc1ccc(CCCc2ccc(SCCCCCC(=O)O)cc2)cc1	35	–

inhibition [4] [%]	IC50 [5] [µM]	SMILES	Inhibition [6] [%]	other results
51	15	O=C(O)CCCCCCc1ccc(Cc2ccccc2)s1	–	–
86	3.5	O=C(O)CCCCCCc1ccc(CCc2ccccc2)s1	–	–
–	–	O=C(O)CCCCCS(=O)(=O)c1ccc(CCCc2ccccc2)s1	0	–
79	3	O=C(O)CCCCCCc1ccc(Cc2ccccc2)cc1	–	–
–	–	O=C(O)CCCCCCc1ccc(Cc2ccc3ccccc3n2)cc1	48	–
80	9.7	COc1ccc(CCCc2ccc(CCCCCCC(=O)O)s2)cc1	–	–
–	–	O=C(O)CNC(=O)CCCc1ccc(CCCc2ccccc2)s1	53	–
–	–	O=C(O)CCCNC(=O)Cc1ccc(CCCc2ccccc2)s1	12	–
69	9.2	COc1ccc(Cc2ccc(CCCCCCC(=O)O)cc2)cc1	–	–
–	–	O=C(O)CCCCCCc1ccc(-c2ccccc2)cc1	41	–
85	5	O=C(O)CCCCCCc1ccc(Cc2cnc3ccccc3c2)cc1	–	inhibition [2]: 27%; inhibition [3]: 19%; inhibition [7]: 27%
–	–	O=C(O)CCCCC[S+]([O-])c1ccc(CCCc2ccccc2)s1 (configuration not stated)	0	–
–	–	O=C(O)CCCCCS(=O)(=O)c1ccc(Cc2ccccc2)cc1	2	–
–	–	O=C(O)CCCCCc1ccc(CCCc2ccccc2)cc1	43	–
–	–	O=C([O-])CCCCCCc1ccc(CCCCc2ccccc2)s1.[Na+]	0	–
–	–	CC(=O)Nc1ccc(Cc2ccc(CCCCCCC(=O)O)cc2)cc1	41	–
–	–	O=C(O)CCCCCCc1ccc(Cc2ccnc3ccccc23)cc1	0	–
–	–	O=C(O)CCCC(=O)NCc1ccc(CCCc2ccccc2)s1	38	–
–	2.9	O=C(O)CCCCCCc1ccc(CCCc2ccccc2)s1	–	inhibition [3]: 44%; inhibition [8]: 82%; inhibition [7]: 0%
76	3.4	O=C(O)CCCCCCc1ccc(CCCc2ccccc2)cc1	–	inhibition [3]: 15%
